Experimental data taken from paper PMC5028085 (Drug Design, Development and Therapy, 2016).
Structures can show the parent of a compound that is named as a salt. Where two headings read alike, the source gives them in different places. Marks after values point to notes of the source that are not given here.

Columns and labels:
[1] = Observed clinical pharmacokinetics after oral sarpogrelate hydrochloride; assay type: in vivo, human
[2] = biological target: P-gp (Homo sapiens, UniProt P08183); assay type: cell-based; conditions: for Permeability Papp,AB of loperamide / Permeability Papp,BA of loperamide / Inhibition (%): MDCK-II-P-gp; for Permeability Papp,AB of loperamide / Permeability Papp,BA of loperamide: loperamide 10 μM, mean ± SD (n=3); for Inhibition (%): loperamide transport
[3] = biological target: T1, BCRP (Homo sapiens, UniProt Q9UNQ0); assay type: cell-based; conditions: for Permeability Papp,AB of prazosin / Permeability Papp,BA of prazosin / Inhibition (%): MDCK-II-BCRP; for Permeability Papp,AB of prazosin / Permeability Papp,BA of prazosin: prazosin 10 μM, mean ± SD (n=3); for Inhibition (%): prazosin transport; for inhibition of BCRP-mediated prazosin transport: all tested concentrations up to 10 μM
T1 sequence (Q9UNQ0 1-655): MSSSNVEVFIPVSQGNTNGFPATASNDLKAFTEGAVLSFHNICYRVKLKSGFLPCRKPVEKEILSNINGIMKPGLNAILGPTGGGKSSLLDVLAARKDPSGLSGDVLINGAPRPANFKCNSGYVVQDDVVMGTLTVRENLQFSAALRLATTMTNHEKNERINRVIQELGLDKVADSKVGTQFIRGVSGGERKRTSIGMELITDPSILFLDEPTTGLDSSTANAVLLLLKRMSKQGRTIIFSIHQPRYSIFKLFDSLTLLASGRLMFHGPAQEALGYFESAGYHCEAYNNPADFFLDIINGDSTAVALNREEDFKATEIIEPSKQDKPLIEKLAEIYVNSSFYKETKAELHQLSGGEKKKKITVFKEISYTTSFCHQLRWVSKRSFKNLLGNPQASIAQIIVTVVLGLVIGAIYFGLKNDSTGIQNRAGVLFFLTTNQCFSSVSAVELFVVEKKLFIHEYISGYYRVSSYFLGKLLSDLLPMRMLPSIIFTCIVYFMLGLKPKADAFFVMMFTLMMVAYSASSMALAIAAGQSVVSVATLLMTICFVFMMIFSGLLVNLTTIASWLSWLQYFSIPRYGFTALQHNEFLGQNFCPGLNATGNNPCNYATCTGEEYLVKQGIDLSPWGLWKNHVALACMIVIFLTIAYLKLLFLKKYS

[4] = Metabolic stability in pooled human liver microsomes for CLint; assay type: in vitro ADME; conditions: for microsomal CLint at 400 nM: human, pooled human liver microsomes
Method in brief: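 Preincubated 5 min at 37°C, then incubated with 400 nM substrate up to 60–90 min. Run in duplicate, analysed by LC-MS/MS as % remaining vs time 0. t1/2 from initial log-linear slope; CLint = (0.693/t1/2)×(incubation volume/microsomal protein).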

[5] = system: MDCK-II-P-gp cells; assay: MTT cytotoxicity assay in MDCK-II-P-gp cells; assay type: cell-based, canine; conditions: 1 hour incubation, highest drug concentration tested (10 μM)
[6] = system: MDCK-II-BCRP cells; assay: MTT cytotoxicity assay in MDCK-II-BCRP cells; assay type: cell-based, canine; conditions: 1 hour incubation, highest drug concentration tested (10 μM)
[7] = system: CYP2D6; conditions: read-out: CYP2D6 Ki; competitive inhibition type, in vitro; cited from earlier work
[8] = cited from earlier work
[9] = system: UGT1A4; conditions: M-1 glucuronidation; cited from earlier work
[10] = system: UGT1A9; conditions: M-1 glucuronidation; cited from earlier work
[11] = system: UGT2B7; conditions: M-1 glucuronidation; cited from earlier work
[12] = cited from earlier work; remark: listed apart in the source
[13] = PBPK input parameters predicted, defaulted, optimized or assumed in Simcyp; design: species or system human; conditions: Assumed from Reference 21
[14] = MTT cytotoxicity assay in MDCK-II-P-gp cells; assay type: cell-based, canine; conditions: dog
[15] = MTT cytotoxicity assay in MDCK-II-BCRP cells; assay type: cell-based, canine; conditions: dog
[16] = Metabolic stability of sarpogrelate in human intestinal microsomes; assay type: in vitro ADME; conditions: sarpogrelate 400 nM, 60-minute incubation; data not shown
[17] = Metabolic stability of sarpogrelate in human blood; assay type: in vitro ADME; conditions: sarpogrelate 400 nM, 60-minute incubation; data not shown
[18] = cited from earlier work; remark: listed apart in the source
[19] = high solubility and permeability profile; cited from earlier work
[20] = system: CYP2D6; conditions: cited from earlier work
[21] = system: CYP2D6; conditions: single coadministration with sarpogrelate hydrochloride 100 mg; cited from earlier work
[22] = multiple doses 100 mg tid for 1 day
[23] = observed, single oral 100 mg sarpogrelate hydrochloride, median (range), ref 20
[24] = human, MDCK-II-P-gp cell monolayer, probe loperamide (10 µM)
[25] = human, MDCK-II-BCRP cell monolayer, probe prazosin (10 µM)
[26] = single oral 100 mg sarpogrelate hydrochloride

Sequence of P-gp (P08183 whole entry): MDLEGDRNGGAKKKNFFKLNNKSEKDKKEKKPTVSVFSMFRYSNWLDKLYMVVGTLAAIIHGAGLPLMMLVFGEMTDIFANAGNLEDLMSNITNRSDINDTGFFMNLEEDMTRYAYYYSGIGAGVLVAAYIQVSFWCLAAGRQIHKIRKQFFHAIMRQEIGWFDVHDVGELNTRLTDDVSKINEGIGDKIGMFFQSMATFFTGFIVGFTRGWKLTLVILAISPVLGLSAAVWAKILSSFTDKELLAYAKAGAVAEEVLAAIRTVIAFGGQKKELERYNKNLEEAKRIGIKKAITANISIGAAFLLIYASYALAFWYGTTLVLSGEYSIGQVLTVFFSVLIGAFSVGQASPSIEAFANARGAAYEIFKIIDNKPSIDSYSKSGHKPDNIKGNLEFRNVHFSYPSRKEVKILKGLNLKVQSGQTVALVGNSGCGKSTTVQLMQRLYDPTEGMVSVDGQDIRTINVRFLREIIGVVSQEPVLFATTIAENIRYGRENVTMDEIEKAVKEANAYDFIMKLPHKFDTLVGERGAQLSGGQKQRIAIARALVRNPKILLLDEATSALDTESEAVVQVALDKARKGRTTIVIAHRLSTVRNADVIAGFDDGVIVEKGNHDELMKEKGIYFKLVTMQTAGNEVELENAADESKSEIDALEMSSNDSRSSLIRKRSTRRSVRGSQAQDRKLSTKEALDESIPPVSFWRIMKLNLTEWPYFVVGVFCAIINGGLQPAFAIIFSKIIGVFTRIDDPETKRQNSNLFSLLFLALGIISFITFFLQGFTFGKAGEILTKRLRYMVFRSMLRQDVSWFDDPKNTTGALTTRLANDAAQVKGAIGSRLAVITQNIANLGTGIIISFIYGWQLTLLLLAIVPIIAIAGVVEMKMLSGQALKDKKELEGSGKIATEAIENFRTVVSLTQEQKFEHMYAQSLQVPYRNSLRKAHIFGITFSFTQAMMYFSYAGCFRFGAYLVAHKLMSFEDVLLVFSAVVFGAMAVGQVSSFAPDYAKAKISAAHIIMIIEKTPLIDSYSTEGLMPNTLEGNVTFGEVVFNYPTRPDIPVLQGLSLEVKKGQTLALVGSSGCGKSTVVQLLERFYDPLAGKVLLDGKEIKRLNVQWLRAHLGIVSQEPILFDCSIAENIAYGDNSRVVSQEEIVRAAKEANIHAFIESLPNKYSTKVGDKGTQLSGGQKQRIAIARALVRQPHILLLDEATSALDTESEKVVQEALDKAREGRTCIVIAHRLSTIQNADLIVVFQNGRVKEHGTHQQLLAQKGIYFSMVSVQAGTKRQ

Structure (SMILES): COc1cccc(CCc2ccccc2OC[C@H](O)CN(C)C)c1 (racemic) [M-1, (R,S)-1-{2-[2-(3-methoxyphenyl)ethyl]-phenoxy}-3-(dimethylamino)-2-propanol]
- observed ratio of AUC of M-1 to sarpogrelate ([1]; single oral 100 mg sarpogrelate hydrochloride, observed clinical data): 0.139
- Permeability Papp,AB of loperamide ([2]; inhibitor 0.2 µM): 0.0894±0.0188 ×10^−6 cm/s
- Permeability Papp,BA of loperamide ([2]; inhibitor 0.2 µM): 1.95±0.0443 ×10^−6 cm/s
- Permeability Papp,AB of loperamide ([2]; inhibitor 2 µM): 0.0822±0.0192 ×10^−6 cm/s
- Permeability Papp,BA of loperamide ([2]; inhibitor 2 µM): 1.84±0.0249 ×10^−6 cm/s
- Permeability Papp,AB of loperamide ([2]; inhibitor 10 µM): 0.104±0.0243 ×10^−6 cm/s
- Permeability Papp,BA of loperamide ([2]; inhibitor 10 µM): 1.95±0.0403 ×10^−6 cm/s
- Inhibition (%) ([2]; inhibitor 0.2 µM): 2.00%
- Inhibition (%) ([2]; inhibitor 2 µM): 7.82%
- Inhibition (%) ([2]; inhibitor 10 µM): 2.91%
- inhibition of P-gp-mediated loperamide transport ([2]; all tested concentrations up to 10 μM): < 10%
- Permeability Papp,AB of prazosin ([3]; inhibitor 0.2 µM): 0.891±0.0355 ×10^−6 cm/s
- Permeability Papp,BA of prazosin ([3]; inhibitor 0.2 µM): 3.42±0.0237 ×10^−6 cm/s
- Permeability Papp,AB of prazosin ([3]; inhibitor 2 µM): 0.813±0.0547 ×10^−6 cm/s
- Permeability Papp,BA of prazosin ([3]; inhibitor 2 µM): 3.31±0.0467 ×10^−6 cm/s
- Permeability Papp,AB of prazosin ([3]; inhibitor 10 µM): 0.811±0.0111 ×10^−6 cm/s
- Permeability Papp,BA of prazosin ([3]; inhibitor 10 µM): 3.32±0.0139 ×10^−6 cm/s
- Inhibition (%) ([3]; inhibitor 0.2 µM): 0.380%
- Inhibition (%) ([3]; inhibitor 2 µM): 0.771%
- Inhibition (%) ([3]; inhibitor 10 µM): 0.381%
- inhibition of BCRP-mediated prazosin transport [3]: did not inhibit
- Additional CLint in HLM (NADPH generating system) ([4]; 400 nM M-1 in HLM with NADPH generating system): 150 μL/min/mg protein
- cell viability (MTT assay) [5]: > 97%
- cell viability (MTT assay) [6]: > 97%
- Ki [7]: 120 nM
- observed values of AUC0–24 h (range across studies) [8, 22]: 246.2 to 267.2 ng·h/mL
- Tmax [8, 23]: 1.0 (0.33–1.5) ^a hours
- CLint by rUGT1A4 [9]: 0.63 μL/min/mg protein
- CLint by rUGT1A9 [10]: 1.30 μL/min/mg protein
- CLint by rUGT2B7 [11]: 0.32 μL/min/mg protein
- fup (fraction unbound in plasma) [12]: 0.03

Structure (SMILES): COc1cccc(CCc2ccccc2OCC(CN(C)C)OC(=O)CCC(=O)O)c1 (racemic) [Sarpogrelate, (R,S)-1-{2-[2-(3-methoxyphenyl)ethyl]-phenoxy}-3-(dimethylamino)-2-propyl hydrogen succinate hydrochloride]
- CLpo (oral systemic clearance) ([1]; Calculated from clinical data): 140 L/h
- inhibition at 1 h [2, 24]: < 10%
- inhibition at 1 h, 0.2 µM [2, 24]: 9.18%
- inhibition at 1 h, 2 µM [2, 24]: 9.72%
- inhibition at 1 h, 10 µM [2, 24]: 9.95%
- inhibition of BCRP-mediated prazosin transport [3]: did not inhibit
- inhibition at 1 h, 0.2 µM [3, 25]: 2.69%
- inhibition at 1 h, 2 µM [3, 25]: 9.62%
- inhibition at 1 h, 10 µM [3, 25]: 0.38%
- microsomal CLint at 400 nM ([4]; pH 7.4, CLint for M-1 formation (carboxylesterase-mediated CLint), 400 nM sarpogrelate, HLM 0.1 mg/mL, no cofactor): 32.6 µL/min/mg
- microsomal CLint at 400 nM ([4]; pH 7.5, carboxylesterase and UDPGA-dependent CLint, 400 nM sarpogrelate in HLM with UDPGA): 50 ± 7.89 µL/min/mg
- Lag time [13]: 0 h
- fa (fraction absorbed in the gastrointestinal tract) [13]: 1.0
- viability at 1 h, 10 µM [14]: > 97%
- viability at 1 h, 10 µM [15]: > 97%
- formation of M-1 in human intestinal microsomes [16]: not observed
- formation of M-1 in human blood [17]: not observed
- Ki [7]: 1240 nM
- Tmax ([8]; humans, 100 mg oral dose): 0.889 ± 0.651 h
- observed values of AUC0–24 h (range across studies) [8, 22]: 1,291–1,773 ng h/mL
- observed values of Cmax (range across studies) [8, 22]: 466.0 to 781.6 ng/mL
- Tmax [8, 23]: 0.67 (0.3–1.5) ^a hours
- Tmax ([8]; observed, single oral 100 mg sarpogrelate hydrochloride, median (range), ref 22): 1.00 (1.0–4.0) ^a hours
- observed values of AUC (range across studies) [8, 26]: 348.3 to 621.5 ng·h/mL
- observed values of Cmax (range across studies) [8, 26]: 343.0 to 635.1 ng/mL
- unchanged sarpogrelate in urine or feces ([8]; up to 24 hours after a 100 mg oral dose, humans): no unchanged sarpogrelate was detected
- Log P ([18]; PBPK input, reference cell empty, apparently ref www.Chembase.cn): 1.12
- PSA ([18]; ref www.Chembase.cn): 85.3
- plasma protein binding [12]: approximately 95%
- biopharmaceutics classification system (BCS) class [19]: Class I

Structure (SMILES): CNCCCN1c2ccccc2CCc2ccccc21 [Desipramine, desipramine]
- metabolized fraction by CYP2D6 [20]: 0.88

Structure (SMILES): COc1ccc2c(c1)[C@]13CCCC[C@@H]1[C@H](C2)N(C)CC3 [Dextromethorphan, dextromethorphan]
- metabolized fraction by CYP2D6 [20]: 0.96

Structure (SMILES): COCCc1ccc(OCC(O)CNC(C)C)cc1 (stereo not drawn) [Metoprolol, metoprolol]
- fold increase of AUCt of metoprolol (observed) [21]: 1.53 fold
- fold increase of Cmax of metoprolol (observed) [21]: 1.62 fold
- metabolized fraction by CYP2D6 [20]: 0.83
